Assay results from ChEMBL document CHEMBL4308887, “Synthesis and biological evaluation of clovamide analogues with catechol functionality as potent Parkinson's disease agents in vitro and in vivo” (Bioorg Med Chem Lett, 2019).
pEC50: −log10 of the molar value.

Assays:
[1] = system: SH-SY5Y; experiment: Neuroprotection against H2O2-induced cell death in human SH-SY5Y cells at 100 uM preincubated for 6 hrs followed by H2O2 addition and measured after 24 hrs by MTT assay relative to control; format: functional
Outline: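 Human SH-SY5Y neuroblastoma cells pretreated with compound at 100 μM for 6 h, then exposed to 600 μM H₂O₂ for 24 h; viability read by MTT and expressed as protection rate relative to untreated control. DMSO below 0.1% in all groups. Primary single-concentration screen; three independent experiments.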

[2] = system: SH-SY5Y; experiment: Neuroprotection against H2O2-induced cell death in human SH-SY5Y cells preincubated for 6 hrs followed by H2O2 addition and measured after 24 hrs by MTT assay; format: functional, cell-based
Outline: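 Primary screen at 100 μM, then dose-response. SH-SY5Y cells pretreated, then exposed to 600 μM H₂O₂ (the level chosen from a 100–1000 μM, 24 h viability titration). EC₅₀ is the concentration giving 50% of maximal effect. N-acetyl-L-cysteine served as positive control. DMSO below 0.1%. Mean ± S.E.M. of three experiments.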

Structure (SMILES)	Activity [1] [%]	pEC50 [2]
COC(=O)[C@H](Cc1ccc(O)cc1)NC(=O)/C=C/c1ccccc1	<50	
COC(=O)[C@H](Cc1ccccc1)NC(=O)/C=C/c1ccc(O)cc1	<50	
COC(=O)[C@H](Cc1ccc(O)c(O)c1)NC(=O)/C=C/c1ccc(O)c(O)c1 [N-CAFFEOYL-DOPA METHYL ESTER]	>50	4.81
CC(=O)N[C@@H](CS)C(=O)O [ACETYLCYSTEINE]		2.77
COC(=O)[C@H](Cc1ccc(O)c(O)c1)NC(=O)/C=C/c1ccccc1 [N-CINNAMOYL-DOPA METHYL ESTER]	>50	4.84
COC(=O)[C@H](Cc1ccc(O)cc1)NC(=O)/C=C/c1cccc(O)c1	<50	
COC(=O)[C@H](Cc1ccccc1)NC(=O)/C=C/c1ccccc1	<50	
COC(=O)[C@H](Cc1ccc(O)c(O)c1)NC(=O)/C=C/c1cccc(O)c1	>50	4.76
COC(=O)[C@H](Cc1ccc(O)c(O)c1)NC(=O)/C=C/c1ccc(O)cc1	>50	4.72
COC(=O)[C@H](Cc1ccc(O)cc1)NC(=O)/C=C/c1ccc(O)cc1	<50	
COC(=O)[C@H](Cc1ccc(O)cc1)NC(=O)/C=C/c1cccc(OC)c1	<50	
COC(=O)[C@H](Cc1ccccc1)NC(=O)/C=C/c1cccc(O)c1	<50	
COC(=O)[C@H](Cc1ccc(O)c(O)c1)NC(=O)/C=C/c1ccc(O)c(OC)c1	>50	4.62
COC(=O)[C@H](Cc1ccccc1)NC(=O)/C=C/c1ccc(O)c(OC)c1	<50	
O=C(O)/C=C/c1ccc(O)c(O)c1 [CAFFEIC ACID]		4.47
COC(=O)[C@H](Cc1ccc(O)cc1)NC(=O)/C=C/c1ccc(O)c(O)c1	>50	4.95
